# Only some compounds are listed: those with a hit (about 3.9% of all), similar ones and a draw of the others.
# CHRM1 antagonist: antagonists of human M1 muscarinic receptor; hit rate 1.3% among 360,000; AID 588852; inhibition, % at 3 µM; CHO-K1 hM1, Fluo-8 calcium fluorescence, ACh EC80 antagonist; P11229;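 active means percent inhibition above its own plate's cutoff, namely the mean of that plate's compound wells plus 3 SD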;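 further: peak over basal fluorescence ratio during 140 s after agonist addition; 0% = ACh EC80 plus DMSO and 100% = DMSO alone without agonist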
# TAAR1 agonist: human TAAR1 agonism; Q96RJ0; CHO RD-HGA16 TAAR1, Fluo-8 calcium fluorescence; vehicle wells 0%, saturating PEA agonist 100%; activation, % at 3 µM; hit rate 0.99% among 360,000; AID 624467;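 active means activation above the mean activation of all test compounds in the run plus 3 SD, cut at about 38% in these data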
#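 System: CHO-derived RD-HGA16 cells with stable Gα16 and human TAAR1. Times: 17-24 h plating, Fluo-8 75 min 37 °C, 30 min RT. Measured by: calcium-sensitive Fluo-8 signal, excitation 470-495, emission 515-575 nm. Read-out basis: % activation relative to PEA EC100 response. Control set: DMSO and PEA EC100. Repeats: no replicates (n 1).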
# m5-HT2A agonist: mouse HTR2A agonism via beta-arrestin recruitment; P35363; CHO-K1 mHTR2A beta-arrestin complementation, luminescence; percent of 30 µM serotonin response; activation, % at 7.6 µM; hit rate 0.66% among 360,000; AID 624169;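 active means activation above a run cutoff, the mean activation of all tested compounds plus 3 SD, cut at about 14% in these data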;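 further: 0% = plate median of compound wells and 100% = 30 µM serotonin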
# TAAR1 antagonist: antagonists of human TAAR1; AID 624466; CHO RD-HGA16 TAAR1, Fluo-8 calcium fluorescence, antagonist; hit rate 1.5% among 360,000; Q96RJ0; inhibition, % at 3 µM;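 active means inhibition above a per-plate cutoff, the mean inhibition of test compounds on that plate plus 3 SD, cut at about 49% in these data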;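 further: 0% = DMSO plus EC80 beta-PEA response and 100% = DMSO alone without agonist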
#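 System: CHO RD-HGA16 cells bearing hTAAR1. Reagent: EC80 β-phenethylamine stimulus. Schedule: seeding 17-24 h prior, 75-min 37 °C, 30-min RT dye loading. Signal: Fluo-8 intracellular calcium dye fluorescence, real-time kinetic reads. Read-out: % inhibition from peak post-agonist over basal fluorescence ratio. Benchmarks: vehicle wells and EC80 agonist wells. Replicates: n of 1.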
# CHRM1 agonist: human M1 muscarinic receptor agonism | P11229 | CHO-K1 hM1, Fluo-8 calcium fluorescence, agonist mode; 0% DMSO, 100% acetylcholine EC100 | activation, % at 3 µM | hit rate 0.33% among 360,000 | AID 588814;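 active means activation above the run's mean compound activation plus 3 SD, cut at about 16% in these data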;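 further: peak over basal fluorescence ratio within a 140 s kinetic read after compound addition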
# M1 PAM: positive allosteric modulators of human M1 muscarinic receptor; P11229; CHO-K1 hM1, Fluo-8 calcium fluorescence, ACh EC20; 0% = ACh EC20, 100% = maximal ACh; activation, % at 3 µM; hit rate 0.088% among 360,000; AID 588819; in the data active means activation above about 19%, passing the limit was not always enough
# OPRM1 ag: counter-screen for mouse HTR2A agonists: human mu opioid receptor agonists | U2OS OPRM1 beta-arrestin PathHunter, luminescence; DMSO 0%, DAMGO 9.3 µM 100% | AID 624380 | hit rate 5.3% among 2,300 | activation, % at 9.3 µM | shares compounds with m5-HT2A agonist;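 active means mean activation above the mean of DMSO-only wells plus 3 SD, cut at about 0.5% in these data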
# Target sequence (P35372 whole entry, looked up): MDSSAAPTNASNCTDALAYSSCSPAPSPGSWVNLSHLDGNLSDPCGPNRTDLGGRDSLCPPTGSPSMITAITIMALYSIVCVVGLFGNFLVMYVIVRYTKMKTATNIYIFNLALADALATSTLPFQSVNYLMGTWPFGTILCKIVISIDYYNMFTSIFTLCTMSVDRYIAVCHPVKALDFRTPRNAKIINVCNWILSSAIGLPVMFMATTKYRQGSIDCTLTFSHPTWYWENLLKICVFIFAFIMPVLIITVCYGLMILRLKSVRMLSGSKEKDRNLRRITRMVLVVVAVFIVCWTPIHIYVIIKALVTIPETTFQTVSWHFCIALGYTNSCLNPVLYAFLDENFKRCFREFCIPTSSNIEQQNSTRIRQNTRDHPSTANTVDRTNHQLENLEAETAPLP
# HTR2A ag conf: mouse HTR2A agonism confirmed; shares compounds with m5-HT2A agonist; hit rate 19% among 2,300; activation, % at 7.6 µM; CHO-K1 PathHunter beta-arrestin recruitment, luminescence; DMSO 0%, 30 µM serotonin 100%; AID 624381;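 active means mean activation across triplicates above the hit threshold derived in the original primary screen, cut at about 15% in these data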
# * = called active by the depositor; / = not tested or not shown.
SMILES,CHRM1 antagonist,TAAR1 agonist,m5-HT2A agonist,TAAR1 antagonist,CHRM1 agonist,M1 PAM,OPRM1 ag,HTR2A ag conf
O=C(CN1CCN(c2ccccc2)CC1)NC(=O)NCc1ccco1,-4,-1,1,-7,-4,3,/,/
COC(=O)C1C2CC(=O)C(C2)C1C(=O)OC (stereo unspecified),3,2,-1,-13,0,-8,/,/
COc1ccccc1CNS(=O)(=O)c1ccc2c(c1)NC(=O)CO2,1,2,16*,-17,-1,-4,-1,-2
CC(Oc1cc2oc(=O)c3c(c2cc1Cl)CCC3)C(=O)NCCCn1ccnc1 (stereo unspecified),-6,1,-2,-6,-5,1,/,/
Cc1cc2nc(C)c(Cl)c(=O)n2[nH]1,-5,5,0,-9,-5,7,/,/
CCc1cccc(C)c1NC(=O)Nc1c(Br)cnn1C,-3,/,-1,/,-5,6,/,/
CCC(c1nnnn1C(C)(C)C)N1CCN(C/C=C/c2ccccc2)CC1 (stereo unspecified),-17,2,15*,-29,-5,-2,0,38*
COc1ccc(-c2cccc3c4c([nH]c23)[C@@H]2C[C@H]3[C@@H](C(=O)N2CC4)[C@H](C)ON3C)cc1,/,2,/,3,/,/,/,/
COc1ccc(-c2ccc3c(n2)CCCN3Cc2ccccc2C(F)(F)F)cc1,/,-1,/,-26,/,/,/,/
COc1ccccc1CNC(=O)C1CCC(CNc2c(N3CCC(C)CC3)c(=O)c2=O)CC1 (stereo unspecified),5,0,1,-29,-1,1,/,/
COCCN(CC(=O)Nc1cccc(C)c1C)C(=O)C1(c2ccc(Cl)cc2)CCC1,-4,15,-12,-7,-5,2,/,/
O=C(CSc1ccc2nnc(-c3ccncc3)n2n1)Nc1ccc2c(c1)OCO2,-8,1,35*,-10,-2,5,0,0
C=CCn1c2ccccc2c2nnc(SCCCn3c(=O)[nH]c4ccccc43)nc21,19,10,17*,56*,-2,-6,0,3
Cc1ccccc1-n1ncc(C(C)NS(=O)(=O)c2sccc2C)c1C (stereo unspecified),-17,4,15*,-35,2,10,-1,-3
COc1ccc(OC)c(CNC(=O)CCC(=O)N2Cc3cccc(OC)c3Oc3ncccc32)c1,-10,1,6,-10,-4,10,/,/
O=C(c1ccco1)N1CCN(CC2CC3C=CC2C3)CC1 (stereo unspecified),29*,-2,21*,4,-5,-12,-1,76*
CCc1ccc(NC(=O)c2sccc2-n2cccc2)cc1,-2,15,15*,16,-2,2,0,-5
O=C1C2CCCN2C(c2ccc(F)cc2)N1c1cccc(Cl)c1 (stereo unspecified),-3,1,17*,-7,-4,17,-1,1
CCOC(=O)N1CCN(Cc2ccc(OCC(O)CN3CCCCC3)cc2)CC1 (stereo unspecified),-4,0,33*,-16,-4,0,0,71*
CC1C(=O)N2CCCc3cc(NC(=O)C4CC4)cc1c32 (stereo unspecified),-17,1,8,-14,-1,11,/,/
CCN(c1ccc(OC)cc1)S(=O)(=O)c1ccc2c(c1)CCN2C(=O)CCC(=O)O,0,9,14*,4,1,5,0,0
CCCc1cnc(N2CCN(C(=S)NC)CC2)nc1,-2,7,17*,-17,-3,6,-1,1
O=C(O)c1ccc2c(c1)C(=O)N(c1ccc(OCc3ccccc3)cc1)C2=O,-11,15,17*,3,-3,7,0,0
CSCCCc1cn([C@@H](CO)C(=O)NCCCCCCCCCCC(=O)N2CCNCC2)nn1,12,8,24*,4,-11,-6,-1,-3
O=C(NCC1COc2ccccc2O1)c1ccc(Cl)c(S(=O)(=O)N2CCCC2)c1 (stereo unspecified),17,18,9,8,-2,-18,/,/
SMILES,CHRM1 antagonist,TAAR1 agonist,m5-HT2A agonist,TAAR1 antagonist,CHRM1 agonist,M1 PAM,OPRM1 ag,HTR2A ag conf
Cc1ccc(/C=N/NC(=O)c2ccc(N(C)S(=O)(=O)c3ccccc3)cc2)cc1,8,0,3,35,3,4,/,/
CC(C)(C)NC(=O)C(c1ccc(C#N)cc1)n1c(=O)c(-c2cc3ccccc3[nH]2)nc2ccccc21 (stereo unspecified),/,1,1,-19,/,/,/,/
Cc1cccc(NC(=O)CN2C(=O)c3ccccc3S2(=O)=O)n1,17,2,0,-21,1,-7,/,/
COc1ccc(/C=N/NC(=O)c2ccc(NC(=O)C3CCCCC3)cc2)cc1O,0,0,20*,2,9,-1,-1,-3
O=C(CSc1ccc(S(=O)(=O)N2CCOCC2)cn1)Nc1ccc(OC(F)F)cc1,10,2,-1,13,-2,-1,/,/
CNC(=O)Nc1ccc2snnc2c1,17,2,-7,-13,-2,-8,/,/
CCOC(=O)c1c(C)[nH]c(C)c1C(=O)CSc1nc2ccccc2n1CCC#N,-8,0,12,14,-5,9,/,/
CN(CC(=O)Nc1cccc(F)c1)CC(=O)Nc1cccc(S(=O)(=O)N2CCCCC2)c1,11,16,4,23,-2,-1,/,/
COc1ccc(NS(=O)(=O)c2ccc(C)c(C(=O)NCC(c3ccco3)N(C)C)c2)cc1 (stereo unspecified),-11,5,16*,5,-1,0,0,-3
CC(C)(C)c1ccc(O)c(N=Cc2cc(Br)ccc2O)c1,-1,4,49*,-1,-5,4,0,2
Cc1nnc(NC(=O)C2CCCO2)s1 (stereo unspecified),2,4,6,-5,-2,1,/,/

# Screening data deposited in PubChem by The Scripps Research Institute Molecular Screening Center.
